# Results as given in ChEMBL document CHEMBL1159325, “Pseudoirroratin A, a new cytotoxic ent-kaurene diterpene from Isodon pseudo-irrorata” (J Nat Prod, 2002).
# Legend:
# Type in all cases: functional, cell-based
# KB = assay: Cytotoxicity against human KB cells by MTT assay
# In short: (§1)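 Cytotoxicity was run on human cell lines (Lu1, SW626, LNCaP, KB, and the HOG.R5 reporter line derived from parental HOS cells) following a previously established protocol. Camptothecin served as the positive control, and results were expressed as IC50.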
# LNCaP = assay: Cytotoxicity against human LNCAP cells by MTT assay; in short: as §1
# Lu1 = assay: Cytotoxicity against human Lu1 cells by MTT assay; in short: as §1
# SW626 = assay: Cytotoxicity against human SW626 cells by MTT assay; in short: as §1
# [1] = Cytotoxicity against human HOG.R5 cells by MTT assay; in short: as §1
# HOS = assay: Cytotoxicity against human HOS cells by MTT assay
Structure (SMILES),IC50 (KB) [nM],IC50 (LNCaP) [nM],IC50 (Lu1) [nM],IC50 (SW626) [nM],IC50 [1] [nM],IC50 (HOS) [nM]
CC[C@@]1(O)C(=O)OCc2c1cc1n(c2=O)Cc2cc3ccccc3nc2-1 [CAMPTOTHECIN],28.7,86.1,28.7,28.7,28.7,
C=C1C(=O)[C@]23[C@H](O)C[C@@H]4C(C)(C)CCC[C@]45CO[C@](O)(C[C@@H]1[C@H]2O)[C@@H]53 [PSEUDOIRRORATIN A],2590,2590,750,570,,1440
